Calls of active or inactive are those of the source.
Experiments:
Assay type in all cases: functional, cell-based
[1] = test system: K562; experiment: Cytotoxicity against human K562 cells at 20 to 25 uM measured after 48 hrs by SRB assay
In short: (§1)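 SRB screen in human cancer lines (U-251 glioblastoma, PC-3 prostate, K562 leukemia, HCT-15 colorectal, MCF-7 breast, SKLU-1 lung). 5000−7500 cells per well were preincubated 24 h at 37 °C, 5% CO2, then exposed to compound (20.0 or 25.0 μM) for 48 h. Cells were fixed and stained with sulforhodamine B, and absorbance was read at 515 nm.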

[2] = test system: U-251; experiment: Cytotoxicity against human U251 cells at 20 to 25 uM measured after 48 hrs by SRB assay; in short: as §1
[3] = test system: MCF7; experiment: Cytotoxicity against human MCF7 cells at 20 to 25 uM measured after 48 hrs by SRB assay; in short: as §1
[4] = test system: PC-3; experiment: Cytotoxicity against human PC3 cells at 20 to 25 uM measured after 48 hrs by SRB assay; in short: as §1
[5] = test system: HCT-15; experiment: Cytotoxicity against human HCT15 cells at 20 to 25 uM measured after 48 hrs by SRB assay; in short: as §1
[6] = test system: SK-LU-1; experiment: Cytotoxicity against human SKLU1 cells at 20 to 25 uM measured after 48 hrs by SRB assay; in short: as §1

Measured: Activity

C[C@@H]1[C@@H](C)O[C@@H]2O[C@@H](c3ccoc3)C[C@@]21c1cccc2c1COC2=O
inactive: all assays above

COC1C=C([C@H]2C[C@]34[C@@H](O2)O[C@H](C[C@@]25COC(=O)[C@@H]2CC=C[C@H]53)[C@H]4C)C(=O)O1 (mixture of isomers)
inactive: all assays above

C[C@@H]1[C@H]2C[C@@]34COC(=O)[C@@H]3CC=C[C@H]4[C@@]13C[C@H](c1ccoc1)O[C@H]3O2
inactive: all assays above

COc1ccc(-c2cc(=O)c3c(O)c(OC)c(OC)cc3o2)cc1O
inactive: all assays above

C[C@@]12C[C@@]3(c4ccoc4)O[C@@]14CCC=C1C(=O)OC[C@]14CC[C@]2(C)O3
inactive: all assays above

C[C@@H]1[C@H]2C[C@@]34COC(=O)[C@@H]3CC=C[C@H]4[C@@]13C[C@H](C1=CC(O)OC1=O)O[C@H]3O2 (stereo not given in full)
inactive: all assays above

C[C@@H]1[C@H]2C[C@@]34COC(=O)[C@H]3CC=C[C@H]4[C@@]13C[C@H](c1ccoc1)O[C@H]3O2
inactive: all assays above

C[C@@H]1[C@H]2C[C@@]34COC(=O)[C@H]3CC=C[C@H]4[C@@]13C[C@H](C1=CC(O)OC1=O)O[C@H]3O2 (stereo not given in full)
inactive: all assays above

C[C@@H]1[C@H]2C[C@@]34COC(=O)[C@@H]3CC=C[C@H]4[C@@]13C[C@H](C1=CC(=O)OC1O)O[C@H]3O2 (stereo not given in full)
inactive: all assays above

C[C@@H]1[C@H]2C[C@@]34COC(=O)[C@H]3CC=C[C@H]4[C@@]13C[C@H](C1=CC(=O)OC1O)O[C@H]3O2 (stereo not given in full)
inactive: all assays above
